Source: PubChem BioAssay
The source made the active and inactive calls.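 The calls were made as follows, unless noted: active = NADPH fluorescence slope more negative than the mean of all samples by about 3 SD, 99.7% confidence; inactive = the rest.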

Key:
[1] = inhibitors of TNFa-induced NFkB p65 translocation, primary screen, imaging, HUVEC, MLSMR starter and 10KST1 sets (AID 438;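 active = inhibition above 20% together with a positive visual image hit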;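 also: compound added about 3h40 before a 20 min TNFalpha stimulation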;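 as to inhibition: signal is the nuclear over cytoplasmic p65 intensity ratio per well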); conditions: HUVEC TNFa-induced p65 nuclear translocation; cell count: measured here: nuclei count (cytotoxicity indicator), at 2.08 µM; inhibition: at 2 µM, stronger effect = higher value, 0% TNFa-plus-vehicle, 100% no-TNFa wells
[2] = endothelial E-selectin expression blockers – imaging, HUVEC, immunofluorescence, MLSMR starter and 10KST1 sets, primary screen (AID 487;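 active = visually confirmed hit in the image check and inhibition above 20%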;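 as to inhibition: signal is fraction of cell area covered by stained E-selectin grains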;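 as to nuclei count: 100% = median nuclei count of all wells on the same plate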); conditions: HUVEC TNFalpha-induced E-selectin immunofluorescence imaging, at 2 µM; inhibition: stronger effect = higher value; nuclei count: measured here: cell number, toxicity
[3] = Primary imaging screen for DUSP6 inhibitors that restore phospho-Erk in transfected HeLa cells, chemical complementation (AID 609;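 active = compounds giving at least 50% inhibition in the cell-based MKP-3 phosphatase rescue imaging test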;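 as to inhibition: phospho-Erk level distribution per well compared with pooled transfected vehicle control wells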); conditions: HeLa MKP-3 transfected, phospho-Erk imaging KS statistic, at 10 µM, cells stimulated with TPA for 15 min
[4] = target: Dual specificity protein phosphatase 6 (Homo sapiens) (UniProt Q16828); assay: as above; conditions: HeLa MKP-3 transfected, phospho-Erk imaging KS statistic; at 10 µM; stronger effect = higher value; cells stimulated with TPA for 15 min
[5] = target: Voltage-gated potassium channel subunit beta-2 (Rattus norvegicus) (UniProt P62483); assay: inhibitors of rat Kvbeta2 reductase activity – biochemical, NADPH fluorescence, primary screen (AID 622;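 active = fluorescence slope higher than the sample average by over 3 SD, cut at about -0.22 in these data, passing the limit was not always enough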;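 also: slope of raw intensity against log time taken from 70 to 1610 s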); conditions: recombinant KvBeta, 4-cyanobenzaldehyde reduction, at 10 µM, stronger effect = higher value
[6] = target: Voltage-gated potassium channel subunit beta-2 (Rattus norvegicus) (UniProt P62483); assay: enhancers of rat Kvbeta2 NADPH turnover – biochemical, NADPH fluorescence, primary screen (AID 623); conditions: Recombinant KvBeta, NADPH fluorescence decrease slope, 10 min; at 10 µM; stronger effect = lower value;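 also: fluorescence intensity change per second fitted from 20 to 320 s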
[7] = target: Alpha-2C adrenergic receptor (Homo sapiens) (UniProt P18825); assay: compounds altering alpha2C-coupled GIRK flux – cell-based, HEK293 alpha2C/GIRK1/2, thallium flux, primary screen (AID 624;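 active = fluorescence slope after compound addition differing from the mean of all screened samples at 99.7% confidence, in either direction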;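 also: slope of fluorescence ratio to pre-addition baseline per second over 15 to 24 s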); conditions: thallium flux BTC fluorescence, at 10 µM, actives lie on both sides
[8] = inhibitors of larval lipid processing in zebrafish, primary screen, whole organism, PED6 fluorescence, gall bladder and intestine (AID 686;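 active = a full or partial loss of lipid-probe fluorescence in the fish gall bladder, intestine or both, judged by eye; inactive = no fluorescence loss, or compound toxic to the fish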;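 also: larvae 5 to 7 days old with five fish per well; signal comes from phospholipase A2 cleavage of quenched PED6 carried via bile; overnight exposure to compound and PED6 before scoring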); conditions: Zebrafish larvae PED6 lipid processing, fluorescence scoring; screened at 20 µM (by protocol)
Summary of the method: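 System: live zebrafish larvae aged 5-7 days, whole organism; measure: graded gall bladder and intestinal fluorescence inhibition per well; incubation: overnight exposure; reagent: ingested quenched lipid PED6 at 100 nM; signal: By-eye fluorescence microscopy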

[9] = loss of swimming-algae plug formation – whole organism, Chlamydomonas reinhardtii, WT vs cilia-less mutant, absorbance, 96-well, primary screen (AID 463189;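 active = inhibition at or above 50% relative to wild type and mutant plate controls; inactive = inhibition below 50%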;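 also: 0% = wild type cc124 cells in DMSO and 100% = ciliumless bld1 mutant cells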); conditions: Chlamydomonas reinhardtii gravitaxis, OD600 absorbance, 2 days; at 10 µM; stronger effect = higher value
[10] = measured here: cell density z-score
[11] = measured here: nuclear c-Myc green intensity z-score
[12] = measured here: nuclear pErk red intensity z-score, stronger effect = higher value

Dual specificity protein phosphatase 6 (Homo sapiens), sequence (Q16828 whole entry, looked up): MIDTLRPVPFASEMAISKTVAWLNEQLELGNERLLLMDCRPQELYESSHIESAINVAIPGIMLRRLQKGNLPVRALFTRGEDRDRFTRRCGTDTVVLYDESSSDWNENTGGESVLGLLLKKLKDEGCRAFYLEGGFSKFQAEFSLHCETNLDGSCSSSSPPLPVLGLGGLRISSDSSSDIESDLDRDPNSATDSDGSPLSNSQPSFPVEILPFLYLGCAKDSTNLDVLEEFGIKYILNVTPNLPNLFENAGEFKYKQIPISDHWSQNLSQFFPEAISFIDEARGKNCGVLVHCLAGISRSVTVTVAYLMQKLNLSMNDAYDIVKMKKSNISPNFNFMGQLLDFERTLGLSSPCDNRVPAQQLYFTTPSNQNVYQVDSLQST
Voltage-gated potassium channel subunit beta-2 (Rattus norvegicus), sequence (P62483 whole entry, looked up): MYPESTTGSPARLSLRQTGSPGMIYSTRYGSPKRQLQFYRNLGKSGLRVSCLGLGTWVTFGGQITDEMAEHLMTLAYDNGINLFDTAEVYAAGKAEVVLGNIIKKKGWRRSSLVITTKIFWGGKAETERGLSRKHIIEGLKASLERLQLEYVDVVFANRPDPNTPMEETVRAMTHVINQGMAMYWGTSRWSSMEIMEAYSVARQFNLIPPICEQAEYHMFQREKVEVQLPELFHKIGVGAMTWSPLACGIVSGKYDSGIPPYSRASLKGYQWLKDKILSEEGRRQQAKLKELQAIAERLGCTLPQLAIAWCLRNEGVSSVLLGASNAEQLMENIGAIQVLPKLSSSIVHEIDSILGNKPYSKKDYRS
Alpha-2C adrenergic receptor (Homo sapiens), sequence (P18825 whole entry, looked up): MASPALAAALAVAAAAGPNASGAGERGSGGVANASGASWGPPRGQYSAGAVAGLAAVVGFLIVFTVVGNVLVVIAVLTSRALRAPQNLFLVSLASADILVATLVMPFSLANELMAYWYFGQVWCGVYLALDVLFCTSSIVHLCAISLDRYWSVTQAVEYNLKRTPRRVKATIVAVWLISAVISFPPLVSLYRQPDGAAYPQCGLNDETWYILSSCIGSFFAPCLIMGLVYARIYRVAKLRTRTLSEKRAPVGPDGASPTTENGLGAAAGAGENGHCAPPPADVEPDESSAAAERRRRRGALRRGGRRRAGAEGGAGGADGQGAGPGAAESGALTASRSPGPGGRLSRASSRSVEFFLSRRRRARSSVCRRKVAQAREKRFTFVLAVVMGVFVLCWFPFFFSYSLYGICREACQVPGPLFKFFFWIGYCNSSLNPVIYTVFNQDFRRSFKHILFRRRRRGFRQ

SMILES	cell count [1]	inhibition [1]	inhibition [2]	nuclei count [2] [%]	z-score [3, 10]	z-score [3, 11]	z-score [3, 12]	inhibition [4]	fluorescence slope [5]	NADPH fluorescence slope [6]	slope [7]	outcome [8]	inhibition [9]
O=C(NCc1ccccc1)c1ccc(=O)[nH]n1	328	-0.3% (inactive)	-132% (inactive)	98.8	-0.814	0.951	-1.98	11.3% (inactive)	-0.456 (inactive)	-0.00047 (inactive)	0.00499 (inactive)	inactive; toxic	-6.14% (inactive)
O=C(O)c1cc2n(n1)C(C(F)(F)F)CC(c1ccccc1)N2 (stereo unspecified)	514	-9.8% (inactive)	-120% (inactive)	117	-1.15	-0.827	0.269	3.66% (inactive)	-0.503 (inactive)	-0.000107 (inactive)	0.00535 (inactive)	inactive	-2% (inactive)
CN1CCN(CC(=O)Nc2nc(-c3ccccc3)cs2)CC1	667	-3.3% (inactive)	-41.9% (inactive)	149	-1.89	1.19	0.906	0.671% (inactive)	-0.462 (inactive)	-0.000262 (inactive)	0.0053 (inactive)	inactive	8.3% (inactive)
Cn1c(NCCN2CCCCC2)cc(=O)n(C)c1=O	625	4.3% (inactive)	-24.8% (inactive)	125	1.35	-0.0759	-0.233	-1.12% (inactive)	-0.492 (inactive)	-0.000171 (inactive)	0.00437 (inactive)	inactive	9.26% (inactive)
Cc1ccc(OCC(=O)N2CCC(N3CCCCCC3)CC2)cc1	387	-12% (inactive)	-349% (inactive)	176	-0.193	0.541	-0.692	9.39% (inactive)	-0.391 (inactive)	-2.1e-05 (inactive)	0.00447 (inactive)	inactive	4.12% (inactive)
COCCOCCOCCC(=O)NC1CC2CCC1(C)C2(C)C (stereo unspecified)	580	-10.5% (inactive)	32.9% (inactive)	158	0.451	-0.414	-0.476	6.51% (inactive)	-0.459 (inactive)	-1.1e-05 (inactive)	0.00758 (inactive)	inactive	13.6% (inactive)
O=C(O)C1CCCCN1S(=O)(=O)c1cccc2nsnc12 (stereo unspecified)	488	9.4% (inactive)	-8.1% (inactive)	93.9	-0.854	0.334	-0.543	-6.06% (inactive)	-0.498 (inactive)	-3.9e-05 (inactive)	0.0076 (inactive)	inactive	-16.5% (inactive)
CCCCNC1=C(Br)C(=O)CC(C)(C)C1	372	-30.7% (inactive)	-34.3% (inactive)	101	-0.472	1.05	0.291	11.9% (inactive)	-0.52 (inactive)	-9.2e-05 (inactive)	0.00547 (inactive)	inactive	23.6% (inactive)
CSc1nc2sc3c(c2c(=O)[nH]1)CCC(C)C3 (stereo unspecified)	503	-19.4% (inactive)	-109% (inactive)	191	-1.18	2.07	-0.579	20.2% (inactive)	-0.364 (inactive)	1.3e-05 (inactive)	0.00953 (active)	inactive	3.37% (inactive)
Nc1nnnn1CC(=O)OCc1cccc(Br)c1	351	-7.3% (inactive)	-43.6% (inactive)	167	0.909	-0.848	1.13	1.42% (inactive)	-0.446 (inactive)	-0.000151 (inactive)	0.00561 (inactive)	inactive	-1.03% (inactive)
N#Cc1ccc(-c2cccnc2)nc1SCC(=O)Nc1sc2c(c1C#N)CCC2	539	-25.4% (inactive)	-101% (inactive)	144	0.414	0.682	0.527	-9.66% (inactive)	-0.501 (inactive)	-5.3e-05 (inactive)	0.00453 (inactive)	inactive	-0.076% (inactive)
O=C(O)CC(C(=O)N(c1ccccc1)c1ccccc1)N1CCOCC1 (stereo unspecified)	498	-4.7% (inactive)	-103% (inactive)	118	-1.14	0.849	1.75	-7.01% (inactive)	-0.576 (inactive)	-4e-05 (inactive)	0.00573 (inactive)	inactive	-20.4% (inactive)
Cn1c(=O)c2c(nc(NCc3ccc4c(c3)OCO4)n2Cc2ccc(F)cc2)n(C)c1=O	600	3.1% (inactive)	-39.4% (inactive)	152	-0.468	-0.0841	-0.555	-2.91% (inactive)	-0.511 (inactive)	-8.9e-05 (inactive)	0.00456 (inactive)	inactive	2.97% (inactive)
COc1ccc(NC(=O)C2CSC3c4ccccc4C(=O)N23)cc1 (stereo unspecified)	376	0.6% (inactive)	-32.1% (inactive)	112	-0.228	0.485	-1.59	-1.12% (inactive)	-0.355 (inactive)	2.4e-05 (inactive)	0.00604 (inactive)	inactive	127% (active)
CC1CCN(c2oc(-c3ccccc3Cl)nc2C#N)CC1	601	-11.3% (inactive)	36.1% (inactive)	153	-0.563	0.859	0.215	-0.674% (inactive)	-0.397 (inactive)	-0.000144 (inactive)	0.00562 (inactive)	inactive	4.67% (inactive)
CCC1(C)Cc2c(C#N)c(N)sc(=S)c2CO1 (stereo unspecified)	505	-3.2% (inactive)	-128% (inactive)	140	0.126	0.287	-0.524	-14% (inactive)	-0.501 (inactive)	-2.4e-05 (inactive)	0.00206 (inactive)	inactive	28.8% (inactive)
Cc1cc(=O)oc(C)c1C(=O)NCCN1CCOCC1	476	-0.5% (inactive)	-10.6% (inactive)	92.4	-0.82	0.575	1.34	-1.75% (inactive)	-0.491 (inactive)	-1.8e-05 (inactive)	0.00592 (inactive)	inactive	21.9% (inactive)
COC(=O)CC1=C(C(=O)OC)C(c2ccc3c(c2Cl)OCO3)C(C#N)=C(N)O1 (stereo unspecified)	505	-3% (inactive)	-43.9% (inactive)	146	1.11	-0.928	-0.541	15% (inactive)	-0.319 (inactive)	-2.9e-06 (inactive)	0.00617 (inactive)	inactive	21.8% (inactive)
Clc1ccccc1-c1nn2c(-c3ccccn3)nnc2s1	603	-6.7% (inactive)	-82.4% (inactive)	167	0.327	0.132	-0.483	-0.674% (inactive)	-0.404 (inactive)	-0.000155 (inactive)	0.00777 (inactive)	inactive	48.8% (inactive)
Cc1nnc2n(Cc3ccccc3)c(=O)c3c4c(sc3n12)CN(Cc1ccccc1)CC4	628	-8.2% (inactive)	29.2% (inactive)	167	-0.0797	0.579	0.467	-7.28% (inactive)	-0.423 (inactive)	-5e-05 (inactive)	0.00348 (inactive)	inactive	31.3% (inactive)
Cc1ccc(SCc2c(C#N)c3ccccc3n2C)cc1	288	-2.4% (inactive)	-79.2% (inactive)	129	-1.74	2.02	0.448	12.3% (inactive)	-0.445 (inactive)	-0.000146 (inactive)	0.00992 (active)	inactive	16.9% (inactive)
COc1ccc(OC)c(NC(=O)CSC2=C(C#N)C(c3ccco3)C3=C(CCCC3=O)N2)c1 (stereo unspecified)	356	-6.8% (inactive)	-37.1% (inactive)	141	-0.66	-0.0626	0.62	-6.59% (inactive)	-0.404 (inactive)	-0.000112 (inactive)	0.00599 (inactive)	inactive	20.2% (inactive)
C/C=C/c1ccccc1OCc1ccc(C(=O)O)o1	540	-2.1% (inactive)	9.9% (inactive)	98.3	-2.68	0.479	0.66	0.671% (inactive)	-0.571 (inactive)	-6.2e-05 (inactive)	0.00529 (inactive)	inactive	-4.22% (inactive)
COc1ccc(NC2CC(=O)N(C)C2=O)cc1 (stereo unspecified)	334	-4.4% (inactive)	15% (inactive)	92.4	-0.811	0.0749	1.77	7.42% (inactive)	-0.424 (inactive)	1.4e-05 (inactive)	0.00509 (inactive)	inactive	30.2% (inactive)
CCOC(=O)C1Cc2c([nH]c3ccccc23)C(C)N1 (stereo unspecified)	640	-12.2% (inactive)	-61.9% (inactive)	176	-0.293	-0.384	-0.135	-18.6% (inactive)	-0.422 (inactive)	-5.9e-05 (inactive)	0.00514 (inactive)	inactive	-12.3% (inactive)
N#CC1(P(=O)(c2ccccc2)c2ccccc2)CC1	481	-10.9% (inactive)	-110% (inactive)	143	-0.778	-0.637	-0.322	11.3% (inactive)	-0.546 (inactive)	-5.6e-05 (inactive)	0.00538 (inactive)	inactive	5.77% (inactive)
COc1ccccc1C(CC(=O)Nc1nccs1)c1ccco1 (stereo unspecified)	354	-14.3% (inactive)	-98.9% (inactive)	155	-0.704	-0.887	-0.714	1.75% (inactive)	-0.398 (inactive)	-7.2e-05 (inactive)	0.00663 (inactive)	inactive	31.8% (inactive)
